This is a sample that favours compounds with a hit; in the whole collection about 1.3% have one here.
Hck Nef HTS: blocks Nef-activated human Hck kinase | Recombinant Hck-YEEI plus Nef, Z-Lyte FRET kinase assay | inhibition, % at 20 µM | actives 0.68% (n = 220,000) | AID 463187;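 active = Hck-Nef kinase inhibition above about 50%, limit read from the data; inactive = inhibition below that limit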;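 also: 0% = DMSO with Hck plus Nef and 100% = Hck alone without Nef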
PKD1 kinase inh: inhibitors of human PKD1 kinase. inhibition, % (test concentration not listed). Q15139. actives 0.056% (n = 200,000). PKD1 kinase fluorescence polarization assay; in the data active = inhibition above about 50%
Mdm2 ligase inh: Mdm2 E3 ligase (human) inhibition | signal enhancement, % at 5 µM | AID 1230 | actives 0.11% (n = 210,000) | Q00987 | cell-based MDM2 ubiquitination luciferase reporter, 2 h; 0 = plate control, 100 = twice control, blank-subtracted;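 active = signal enhancement of 30% or more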;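 also: luminescence tracks abundance of the self-degrading MDM2-luciferase fusion protein; higher signal means inhibition of MDM2 E3 ligase activity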
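Material: stable MDM2–luciferase fusion reporter cells / Quantity: 2000 cells/well / Dosing: single 5 µM compound dose, 0.2% final DMSO / Buffer or medium: DMEM / Schedule: 4 h cell settling then 2 h compound exposure, 37 °C / Detection: luminescence with SteadyLite reagent, 15 min at room temperature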
PERK inhibitor: inhibitors of human PERK kinase; actives 0.17% (n = 220,000); CHO PERK-DD fusion, SEAP luminescence translation reporter; inhibition, % at 5.6 µM; Q9NZJ5;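 active = inhibition above the mean inhibition of all tested compounds plus 3 SD, set separately per screening campaign, cut at about 2.9% in these data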;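 also: PERK kinase domain activated by AP20187 dimerizer at 100 nM; 0% = DMSO with dimerizer and 100% = rapamycin at 8.4 µM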
Target sequence (Q9NZJ5 whole entry, looked up, the tested form may be a part): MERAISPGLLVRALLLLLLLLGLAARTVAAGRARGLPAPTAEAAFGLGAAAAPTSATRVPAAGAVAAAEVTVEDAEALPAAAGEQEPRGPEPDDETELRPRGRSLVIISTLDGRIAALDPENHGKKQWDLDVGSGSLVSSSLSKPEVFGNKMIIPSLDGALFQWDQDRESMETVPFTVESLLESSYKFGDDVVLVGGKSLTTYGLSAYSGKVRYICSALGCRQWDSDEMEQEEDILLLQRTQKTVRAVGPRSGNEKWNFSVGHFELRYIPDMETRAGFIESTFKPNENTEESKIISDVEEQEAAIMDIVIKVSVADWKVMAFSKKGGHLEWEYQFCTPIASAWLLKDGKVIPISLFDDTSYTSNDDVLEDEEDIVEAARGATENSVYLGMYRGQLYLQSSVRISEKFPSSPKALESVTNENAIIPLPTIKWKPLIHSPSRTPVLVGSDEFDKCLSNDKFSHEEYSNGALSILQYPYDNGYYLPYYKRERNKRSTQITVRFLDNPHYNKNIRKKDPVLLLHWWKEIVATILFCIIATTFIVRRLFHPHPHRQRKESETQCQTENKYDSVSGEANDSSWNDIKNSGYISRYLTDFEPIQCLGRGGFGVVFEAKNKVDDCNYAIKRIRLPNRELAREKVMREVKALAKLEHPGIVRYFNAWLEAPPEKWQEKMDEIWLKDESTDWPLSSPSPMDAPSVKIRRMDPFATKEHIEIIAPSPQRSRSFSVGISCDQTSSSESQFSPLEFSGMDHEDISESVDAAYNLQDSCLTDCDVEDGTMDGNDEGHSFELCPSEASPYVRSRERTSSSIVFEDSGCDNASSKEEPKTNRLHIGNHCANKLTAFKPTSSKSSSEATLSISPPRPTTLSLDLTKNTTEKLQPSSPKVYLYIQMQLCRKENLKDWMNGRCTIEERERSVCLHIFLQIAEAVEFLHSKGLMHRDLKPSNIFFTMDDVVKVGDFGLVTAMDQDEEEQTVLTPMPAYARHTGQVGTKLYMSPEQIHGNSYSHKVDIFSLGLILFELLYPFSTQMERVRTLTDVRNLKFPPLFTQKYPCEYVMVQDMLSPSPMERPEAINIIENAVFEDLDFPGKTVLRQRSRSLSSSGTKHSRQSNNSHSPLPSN
TAG inh: triacylglycerol accumulation inhibition | H9c2 cells, Nile Red lipid (TAG) fluorescence; cells loaded with 200 µM oleic acid | inhibition, % at 12.5 µM | actives 0.66% (n = 230,000) | AID 651582;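 active = pattern-corrected inhibition of lipid staining of at least 50% with the nuclear-stain viability signal not falling by more than 50%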;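 also: 0% = DMSO wells and 100% = triacsin C control wells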
Rad51 HR inh: blocks human Rad51 in homologous recombination | Q06609 | hRad51 DNA strand exchange, fluorescence dequenching | inhibition, % at 10 µM | actives 0.085% (n = 200,000);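 active = inhibition above 40% at the single screening dose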;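 also: 0% = DMSO control wells and 100% = blanks with heterologous ssDNA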
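material = hRad51 filaments on single-stranded DNA | reagent = Donor/quencher-labelled 47-bp dsDNA substrate | compound = 10 µM final, single point | schedule = strand-exchange reaction 15 min at room temperature | measured by = fluorescein emission 520 nm, excitation 485 nm | read-out basis = % inhibition versus plate control and blank means | benchmarks = plate controls and plate blanks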
Hck-Nef confirm: Hck-Nef kinase inhibition, confirmation; shares compounds with Hck Nef HTS; Recombinant Hck-YEEI:Nef, Z-Lyte FRET kinase assay; calls only at 10 µM; actives 28% (n = 1,300);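 active = average inhibition of at least 50%, with Z-scores no higher than 3 in both the phospho-tyrosine peptide and fluorescence counterscreens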
Active calls of the source: *; i = inactive; x = not tested or not shown; + = active, no number.

SMILES	Hck Nef HTS	PKD1 kinase inh	Mdm2 ligase inh	PERK inhibitor	TAG inh	Rad51 HR inh	Hck-Nef confirm
CCCCCCC1CC(=CN(C)C)C(=O)O1 (stereo unspecified)	x	x	x	x	-12	x	x
O=C(CSc1nc(-c2ccc(F)cc2)nc2c1Cc1ccccc1O2)Nc1cccc(C(=O)O)c1	153*	0	-7	1	19	-6	+
CSc1nc2c(c(=O)[nH]1)C(c1cccs1)C1=C(CCCC1=O)N2 (stereo unspecified)	2	-2	-2	1	-9	-2	x
CC1(C)CC(=O)C(=Cc2cn(-c3ccccc3)nc2-c2ccc(Cl)cc2)C(=O)C1	0	-10	-18	0	x	-3	x
Cc1ccc(S(=O)(=O)NC(C(=O)Oc2ccc3ccc(=O)oc3c2)c2ccccc2)cc1 (stereo unspecified)	58*	2	0	0	x	-6	x
Cc1cc(C)c(Nc2cc(S(=O)(=O)O)c(N)c3c2C(=O)c2ccccc2C3=O)c(C)c1	84*	9	-25	0	x	13	+
O=C1SC(SCc2ccccc2Cl)=N/C1=C\c1ccc(C(=O)O)cc1	63*	2	-11	1	-14	-10	i
COc1ccc(C(=O)NN2CCOCC2)cc1	x	x	x	x	6	x	x
COC(=O)c1ccccc1NC(=O)CSc1nnc(-c2cccnc2)n1N	1	-10	18	2	2	44*	x
CCOC(=O)CC(=O)CSc1ncnc2c1nnn2-c1ccc(OC)cc1	17	-10	1	1	-7	10	x
COC(OC)c1ccnc(-c2ccc(OC(=O)c3ccccc3)cc2)n1	58*	-7	0	0	-5	0	i
COc1ccc(-n2c(C)cc(C(=O)CCl)c2C)cc1	35	-2	-29	0	64*	19	x
CN(C)CCCN(C(=O)CCc1ccccc1)c1nc2ccc(F)cc2s1	1	-5	-9	0	x	-3	x
Cn1cnnc1SC1c2cccc3cccc(c23)C1NS(=O)(=O)c1ccc(Cl)cc1 (stereo unspecified)	8	-8	-5	0	x	-2	x
COc1ccccc1NC(=O)Nc1ccnn1C1CCN(C(=O)C2CCOC2)CC1 (stereo unspecified)	x	x	x	x	8	x	x
COc1cc(/C=C2/CC/C(=C/c3ccc(O)c(OC)c3)C2=O)ccc1O	10	x	-1	0	5	x	x
Cc1cc(C)cc(C(=O)N2CC(=O)Nc3ccccc32)c1	2	-6	-19	-1	55*	5	x
Cc1ccccc1-c1nc(-c2ccc(NC(=O)c3ccc4c(c3)OCO4)cc2)no1	14	4	-12	0	x	-7	x
CCC(c1nnnn1Cc1ccc(OC)cc1)N1CCN(c2ccc(OC)cc2)CC1 (stereo unspecified)	62*	0	4	0	6	6	i
COc1ccc(NC(=O)c2cc3c(-c4ccc(OC)c(OC)c4)nn(C)c3s2)cc1OC	2	-2	-32	-2	79*	0	x
CCCCN(C(=O)CSCc1ccc(C)cc1)c1c(N)n(CCC)c(=O)[nH]c1=O	x	x	x	x	-2	x	x
C/C(=N/NC(=O)c1ccncc1)c1cc2ccc(O)cc2oc1=O	5	-12	-14	1	x	i	x
CCC1(CC)C(=O)N(C)C(=O)NC1=Nc1ccc(OC)cc1	-3	2	-12	1	-7	-3	x
Cc1cc(=O)oc2cc(OC(=O)c3ccco3)ccc12	127*	-1	x	0	7	x	i
Cc1ccc(NS(=O)(=O)c2ccc(C(=O)N3CCN(c4ccccn4)CC3)cc2)cc1	80*	-9	-85	-1	x	13	i
CC1=C(C(=O)Nc2ccccc2)C2(CCCCC2)C(C#N)=C(SCC(N)=O)N1	1	-2	11	0	4	-3	x
Cc1cccc(NC(=O)CSc2nc(COc3ccccc3)nc3ccccc23)c1C	60*	-12	-12	0	x	6	i
O=C(CCl)N=c1sccn1Cc1cccc2ccccc12	11	3	-19	-1	62*	-8	x
CC(C)c1nc(SCC(=O)Nc2ccc3c(c2)OCCO3)n[nH]1	10	6	-13	0	-1	-8	x
Cc1ccc(-n2c(N)c(C(=O)Nc3c(C)n(C)n(-c4ccccc4)c3=O)c3nc4ccccc4nc32)cc1	5	5	-7	0	x	-3	x

Compound activity deposited in PubChem BioAssay by several laboratories.
